Source: ChEMBL document CHEMBL1240360, “TMC278, a next-generation nonnucleoside reverse transcriptase inhibitor (NNRTI), active against wild-type and NNRTI-resistant HIV-1” (Antimicrob Agents Chemother, 2010)

How the values were obtained:
[1] = test system: Human immunodeficiency virus 1; assay: Antiviral activity against Human immunodeficiency virus 1 subtype O misolate BCF01 infected in human PBMC cells by cell based assay; conditions: Human immunodeficiency virus 1, subtype O isolate BCF01, PBMC
[2] = test system: Human immunodeficiency virus 1; assay: Antiviral activity against Human immunodeficiency virus 1 group M subtype C assessed as days to viral replication breakthrough at 200 nM by cell based assay; type: functional
[3] = test system: Human immunodeficiency virus 1; assay: Antiviral activity against Human immunodeficiency virus 1 group M subtype AE assessed as days to viral replication breakthrough at 10 nM by cell based assay; type: functional
[4] = test system: Human immunodeficiency virus 1; assay: Antiviral activity against Human immunodeficiency virus 1 group M subtype G assessed as days to viral replication breakthrough at 10 nM by cell based assay; type: functional
[5] = test system: Human immunodeficiency virus 1; assay: Antiviral activity against Human immunodeficiency virus 1 group M subtype AG assessed as days to viral replication breakthrough at 10 nM by cell based assay; type: functional
[6] = test system: Human immunodeficiency virus 1; assay: Antiviral activity against Human immunodeficiency virus 1 subtype A isolate 92UG029 infected in human PBMC cells by cell based assay; conditions: Human immunodeficiency virus 1, subtype A isolate 92UG029, PBMC
[7] = test system: Human immunodeficiency virus 1; assay: Antiviral activity against Human immunodeficiency virus 1 subtype E isolate 93TH073 infected in human PBMC cells by cell based assay; conditions: Human immunodeficiency virus 1, subtype E 93TH073, PBMC
[8] = test system: Human immunodeficiency virus 1; assay: Antiviral activity against Human immunodeficiency virus 1 subtype O isolate BCF02 infected in human PBMC cells by cell based assay; conditions: Human immunodeficiency virus 1, subtype O isolate BCF02, PBMC
[9] = test system: Human immunodeficiency virus 1; assay: Antiviral activity against Human immunodeficiency virus 1 group M subtype D assessed as days to viral replication breakthrough at 40 nM by cell based assay; type: functional
[10] = test system: Human immunodeficiency virus 1; assay: Antiviral activity against Human immunodeficiency virus 1 group M subtype BG assessed as days to viral replication breakthrough at 40 nM by cell based assay; type: functional
[11] = test system: Human immunodeficiency virus 1; assay: Antiviral activity against Human immunodeficiency virus 1 group M subtype H assessed as days to viral replication breakthrough at 200 nM by cell based assay; type: functional
[12] = test system: Human immunodeficiency virus 1; assay: Antiviral activity against Human immunodeficiency virus 1 group M subtype C assessed as days to viral replication breakthrough at 40 nM by cell based assay; type: functional
[13] = test system: Human immunodeficiency virus 1; assay: Antiviral activity against Human immunodeficiency virus 1 subtype A1 infected in human MT4 cells assessed as reduction in virus induced cytopathicity; type: functional, organism-based; conditions: Human immunodeficiency virus 1, subtype A1, MT4
How it was run: (§1)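 Recombinant viruses were made by recombining patient-derived HIV-1 RT-PR sequences into an RT-PR-deleted HXB2 proviral clone transfected into MT4 cells. Subtype was assigned from PR/RT sequence by Smith-Waterman alignment to HXB2. MT4 cells (1.5 × 10^5/ml) were infected at MOI 0.01 with serially diluted compound for 5 days at 37°C. Viability was read by MTT and EC50 derived.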

[14] = test system: Human immunodeficiency virus 1; assay: Antiviral activity against Human immunodeficiency virus 1 subtype F isolate 93BR020 infected in human PBMC cells by cell based assay; conditions: Human immunodeficiency virus 1, subtype F isolate 93BR020, PBMC
[15] = test system: Human immunodeficiency virus 1; assay: Antiviral activity against Human immunodeficiency virus 1 group M subtype B assessed as days to viral replication breakthrough at 40 nM by cell based assay; type: functional
[16] = test system: Human immunodeficiency virus 1; assay: Antiviral activity against Human immunodeficiency virus 1 group M subtype D assessed as days to viral replication breakthrough at 10 nM by cell based assay; type: functional
[17] = test system: Human immunodeficiency virus 1; assay: Antiviral activity against Human immunodeficiency virus 1 subtype G isolate G3 infected in human PBMC cells by cell based assay; conditions: Human immunodeficiency virus 1, subtype G isolate G3, PBMC
[18] = test system: Human immunodeficiency virus 1; assay: Antiviral activity against Human immunodeficiency virus 1 group M subtype H assessed as days to viral replication breakthrough at 40 nM by cell based assay; type: functional
[19] = test system: Human immunodeficiency virus 1; assay: Antiviral activity against Human immunodeficiency virus 1 subtype BG infected in human MT4 cells assessed as reduction in virus induced cytopathicity; type: functional, organism-based; how it was run: as §1
[20] = test system: Human immunodeficiency virus 1; assay: Antiviral activity against Human immunodeficiency virus 1 subtype AE infected in human MT4 cells assessed as reduction in virus induced cytopathicity; type: functional, organism-based; how it was run: as §1
[21] = test system: Human immunodeficiency virus 1; assay: Antiviral activity against Human immunodeficiency virus 1 subtype E isolate 92TH006 infected in human PBMC cells by cell based assay; conditions: Human immunodeficiency virus 1, subtype E 92TH006, PBMC
[22] = test system: Human immunodeficiency virus 1; assay: Antiviral activity against Human immunodeficiency virus 1 subtype F1 infected in human MT4 cells assessed as reduction in virus induced cytopathicity; type: functional, organism-based; conditions: Human immunodeficiency virus 1, subtype F1, MT4; how it was run: as §1
[23] = test system: Human immunodeficiency virus 1; assay: Antiviral activity against Human immunodeficiency virus 1 subtype AG infected in human MT4 cells assessed as reduction in virus induced cytopathicity; type: functional, organism-based; how it was run: as §1
[24] = test system: Human immunodeficiency virus 1; assay: Antiviral activity against Human immunodeficiency virus 1 subtype C isolate 92BR025 infected in human PBMC cells by cell based assay; conditions: Human immunodeficiency virus 1, subtype C isolate 92BR025, PBMC
[25] = test system: Human immunodeficiency virus 1; assay: Antiviral activity against Human immunodeficiency virus 1 group M subtype BG assessed as days to viral replication breakthrough at 200 nM by cell based assay; type: functional
[26] = test system: Human immunodeficiency virus 1; assay: Antiviral activity against Human immunodeficiency virus 1 group M subtype BG assessed as days to viral replication breakthrough at 10 nM by cell based assay; type: functional
[27] = test system: Human immunodeficiency virus 1; assay: Antiviral activity against Human immunodeficiency virus 1 group M subtype F1 assessed as days to viral replication breakthrough at 200 nM by cell based assay; type: functional
[28] = test system: Human immunodeficiency virus 1; assay: Antiviral activity against Human immunodeficiency virus 1 subtype D infected in human MT4 cells assessed as reduction in virus induced cytopathicity; type: functional, organism-based; how it was run: as §1
[29] = test system: Human immunodeficiency virus 1; assay: Antiviral activity against Human immunodeficiency virus 1 group M subtype F1 assessed as days to viral replication breakthrough at 40 nM by cell based assay; type: functional
[30] = test system: Human immunodeficiency virus 1; assay: Antiviral activity against Human immunodeficiency virus 1 group M subtype B assessed as days viral replication at 200 nM by cell based assay; type: functional
[31] = test system: Human immunodeficiency virus 1; assay: Antiviral activity against Human immunodeficiency virus 1 group M subtype G assessed as days to viral replication breakthrough at 200 nM by cell based assay; type: functional
[32] = test system: Human immunodeficiency virus 1; assay: Antiviral activity against Human immunodeficiency virus 1 group M subtype D assessed as days to viral replication breakthrough at 200 nM by cell based assay; type: functional
[33] = test system: Human immunodeficiency virus 1; assay: Antiviral activity against Human immunodeficiency virus 1 subtype D isolate 92UG024 infected in human PBMC cells by cell based assay; conditions: Human immunodeficiency virus 1, subtype D 92UG024, PBMC

EC50 [1]: 3.13 nM
EC50 [6]: 0.44 nM
EC50 [7]: 0.07 nM
EC50 [8]: 2.88 nM
EC50 [13]: 0.44 nM
EC50 [14]: 0.16 nM
EC50 [17]: 0.25 nM
EC50 [19]: 0.22 nM
EC50 [21]: 0.08 nM
EC50 [22]: 0.21 nM
EC50 [23]: 0.13 nM
EC50 [24]: 0.33 nM
EC50 [28]: 0.3 nM
EC50 [33]: 0.38 nM
SMILES: Cc1cc(/C=C/C#N)cc(C)c1Nc1ccnc(Nc2ccc(C#N)cc2)n1 [RILPIVIRINE]
Activity [2]: > 31 days
Activity [3]: > 31 days
Activity [4]: > 31 days
Activity [5]: > 31 days
Activity [9]: > 31 days
Activity [10]: 13 days
Activity [11]: > 31 days
Activity [12]: > 31 days
Activity [15]: > 31 days
Activity [16]: 20 days
Activity [18]: > 31 days
EC50 [20]: 0.21 nM
Activity [25]: > 31 days
Activity [26]: 10 days
Activity [27]: > 31 days
Activity [29]: > 31 days
Activity [30]: > 31 days
Activity [31]: > 31 days
Activity [32]: > 31 days
